Compound activity as filed in PubChem.
AI-2 QS mod = Vibrio harveyi AI-2 quorum sensing modulation; AID 2094; Vibrio harveyi JMH597 AI-2 luminescence/OD600 ratio, 9 h; active compounds read low; strain lacks LuxN and CqsS sensors; 0 = neutral-control median; activity change, % at 7.5 µM; 0.4% of 300,000 active; in the data active = activity change below about -75%, passing the limit was not always enough;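 also: luminescence divided by OD600 gain over 9 h not by final OD600 alone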
Tb MetRS inh = blocks T. brucei methionyl-tRNA synthetase activity; inhibition, % at 11.9 µM; AID 624268; purified T. brucei MetRS, ATP depletion, Kinase-Glo luminescence; 0.4% of 360,000 active;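 active = inhibition above a per-plate cutoff of the control wells' mean inhibition plus 3 SD, cut at about 5.5% in these data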
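Test system – parasite MetRS enzyme · Reagent – substrates ATP, L-methionine and bulk Escherichia coli tRNA · Doses – 11.9 µM compound single dose, 0.9% DMSO · Times – 15 min enzyme-compound preincubation, 2 h reaction, 10 min detection, 25 °C · Signal – Kinase-Glo luminescence, ATP depletion format · Controls – DMSO-only wells as low control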
m5-HT2A agonist = mouse HTR2A agonism via beta-arrestin recruitment. P35363. activation, % at 7.6 µM. 0.66% of 360,000 active. CHO-K1 mHTR2A beta-arrestin complementation, luminescence; percent of 30 µM serotonin response;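 active = activation above a run cutoff, the mean activation of all tested compounds plus 3 SD, cut at about 14% in these data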
Target sequence (P35363 whole entry, looked up): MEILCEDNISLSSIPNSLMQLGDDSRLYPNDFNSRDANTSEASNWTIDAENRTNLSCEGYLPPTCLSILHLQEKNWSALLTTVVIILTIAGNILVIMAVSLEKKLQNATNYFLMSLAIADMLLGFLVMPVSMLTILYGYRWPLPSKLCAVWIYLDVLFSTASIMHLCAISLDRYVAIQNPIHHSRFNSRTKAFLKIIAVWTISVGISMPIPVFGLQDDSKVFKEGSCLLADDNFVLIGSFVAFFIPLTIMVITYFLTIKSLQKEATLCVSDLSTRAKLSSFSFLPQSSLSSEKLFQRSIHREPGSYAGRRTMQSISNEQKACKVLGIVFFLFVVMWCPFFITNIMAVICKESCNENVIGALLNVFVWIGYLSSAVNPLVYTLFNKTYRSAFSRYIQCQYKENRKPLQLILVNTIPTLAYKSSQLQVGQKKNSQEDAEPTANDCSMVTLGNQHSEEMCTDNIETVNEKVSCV
AHR activator = human AHR activation | P35869 | AHR-responsive luciferase reporter cells, luminescence | activation, % at 5 µM | 2.5% of 320,000 active; in the data active = activation above about 47%
MsrA act = activators of bovine methionine sulfoxide reductase A; purified bovine MsrA, absorbance read-out; activation, % at 10.6 µM; 0.3% of 360,000 active; AID 602163; in the data active = activation above about 7.5%
MsrA inh = bovine MsrA inhibition. 0.75% of 360,000 active. inhibition, % at 15.5 µM. purified bovine MsrA, absorbance read-out; in the data active = inhibition above about 4.5%
MOR ag counter = OPRM1 agonism in mouse HTR2A counterscreen. shares compounds with m5-HT2A agonist. 5.3% of 2,300 active. U2OS OPRM1 beta-arrestin PathHunter, luminescence; DMSO 0%, DAMGO 9.3 µM 100%. activation, % at 9.3 µM;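 active = mean activation above the mean of DMSO-only wells plus 3 SD, cut at about 0.5% in these data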
HTR2A ag conf = confirmation of mouse HTR2A serotonin receptor agonists. shares compounds with m5-HT2A agonist. CHO-K1 PathHunter beta-arrestin recruitment, luminescence; DMSO 0%, 30 µM serotonin 100%. activation, % at 7.6 µM. 19% of 2,300 active;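 active = mean activation across triplicates above the hit threshold derived in the original primary screen, cut at about 15% in these data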
Numbers stand for hits. A selection: hits, their analogues and other compounds. The true share with any hit is near 4.4%.

How did CCOC(=O)C1=NOC2COC3(CCN(c4ncccn4)CC3)OCC12 (centres undefined) do in these assays?
AI-2 QS mod: inactive; Tb MetRS inh: inactive; m5-HT2A agonist: 15; AHR activator: inactive; MsrA act: inactive; MsrA inh: inactive; MOR ag counter: 0.6; HTR2A ag conf: inactive

Results for COc1cccc(C(=O)NNC(=O)c2ccccc2-n2cccc2)c1 ?
AI-2 QS mod: inactive; Tb MetRS inh: inactive; m5-HT2A agonist: inactive; AHR activator: inactive; MsrA act: inactive; MsrA inh: inactive

How did CCOc1cc(CN2CCN(c3ncccn3)CC2)ccc1OC do in these assays?
AI-2 QS mod: inactive; Tb MetRS inh: inactive; m5-HT2A agonist: 22.4; AHR activator: inactive; MsrA act: inactive; MsrA inh: inactive; MOR ag counter: inactive; HTR2A ag conf: 50.1

Results for Nc1[nH]c(C(=O)c2ccccc2)c(-c2ccccc2C(F)(F)F)c1C(=O)c1c[nH]c2ccccc12 ?
MsrA inh: inactive

Results for CC(C)c1ccc(NC2CCCN(C(=O)c3ccc4nccnc4c3)C2)cc1 (centres undefined) ?
AI-2 QS mod: inactive; Tb MetRS inh: inactive; m5-HT2A agonist: 21; AHR activator: inactive; MsrA act: inactive; MsrA inh: inactive; MOR ag counter: inactive; HTR2A ag conf: inactive

What do the screens show for `CC(C)(C)c1ccc(C(=O)N2CCN(c3nc4ccccc4o3)CC2)cc1`?
AI-2 QS mod: inactive; Tb MetRS inh: inactive; m5-HT2A agonist: 17; AHR activator: inactive; MsrA act: inactive; MsrA inh: inactive; MOR ag counter: inactive; HTR2A ag conf: inactive

Results for Cc1cccc(C(=O)OC(C)C(=O)N2CCN(Cc3ccccc3)CC2)c1 (centres undefined) ?
Tb MetRS inh: inactive; m5-HT2A agonist: inactive; MsrA act: inactive; MsrA inh: inactive

Results for O=[N+]([O-])c1cccnc1N1CCN(Cc2ccc3c(c2)OCO3)CC1 ?
AI-2 QS mod: inactive; Tb MetRS inh: inactive; m5-HT2A agonist: 29; AHR activator: inactive; MsrA act: inactive; MsrA inh: inactive; MOR ag counter: inactive; HTR2A ag conf: 68

How did COc1cccc(CNC(=O)[C@H]2CCCN2C(=O)[C@H]2CCCN2C(=O)c2cccc(F)c2)c1 do in these assays?
MsrA inh: inactive

Results for O=c1cc(C(F)(F)F)[nH]c2ccc(C(F)(F)F)cc12 ?
AI-2 QS mod: inactive; Tb MetRS inh: inactive; m5-HT2A agonist: 26; AHR activator: inactive; MsrA act: inactive; MsrA inh: inactive; MOR ag counter: inactive; HTR2A ag conf: inactive

What do the screens show for `COc1ccc(CNC(=O)CN(C(=O)CCC(=O)Nc2ccccn2)c2ccc(C)cc2)cc1`?
AI-2 QS mod: inactive; Tb MetRS inh: inactive; m5-HT2A agonist: 30; AHR activator: inactive; MsrA act: inactive; MsrA inh: inactive; MOR ag counter: inactive; HTR2A ag conf: inactive

Results for O=C(O)/C=C/C(=O)N1CCN(c2cccc(Cl)c2)CC1 ?
AI-2 QS mod: inactive; Tb MetRS inh: inactive; m5-HT2A agonist: 31; AHR activator: inactive; MsrA act: inactive; MsrA inh: inactive; MOR ag counter: inactive; HTR2A ag conf: inactive

How did CSc1nsc(SC)c1C(=O)Nc1ccc(C)cc1 do in these assays?
AI-2 QS mod: inactive; Tb MetRS inh: inactive; m5-HT2A agonist: inactive; AHR activator: inactive; MsrA act: inactive; MsrA inh: inactive

How did COc1ccc(S(=O)(=O)N2CCC(N3CCN(c4ccccc4)CC3)CC2)cc1 do in these assays?
AI-2 QS mod: inactive; AHR activator: inactive

What do the screens show for `c1coc(CN2CNc3nc4ccccc4n3C2)c1`?
AI-2 QS mod: inactive; Tb MetRS inh: inactive; m5-HT2A agonist: inactive; AHR activator: inactive; MsrA act: inactive; MsrA inh: inactive

Results for CC(C)c1cc(=O)[nH]c(N2CCN(Cc3ccc4c(c3)OCO4)CC2)n1 ?
AI-2 QS mod: inactive; Tb MetRS inh: inactive; m5-HT2A agonist: 20; AHR activator: inactive; MsrA act: inactive; MsrA inh: inactive; MOR ag counter: inactive; HTR2A ag conf: 19

Results for COc1ccccc1OCCNC(=O)c1ccc(C)o1 ?
AI-2 QS mod: inactive; Tb MetRS inh: inactive; m5-HT2A agonist: 15; AHR activator: inactive; MsrA act: inactive; MsrA inh: inactive; MOR ag counter: inactive; HTR2A ag conf: inactive

Results for O=S(=O)(Nc1cccc(S(=O)(=O)N2CCCCC2)c1)c1ccccc1F ?
Tb MetRS inh: inactive; m5-HT2A agonist: inactive; AHR activator: inactive; MsrA act: inactive; MsrA inh: inactive

How did N#CCC(=N)N1CCN(c2cccc(Cl)c2)CC1 do in these assays?
AI-2 QS mod: inactive; Tb MetRS inh: inactive; m5-HT2A agonist: 15; AHR activator: inactive; MsrA act: inactive; MsrA inh: inactive; MOR ag counter: inactive; HTR2A ag conf: inactive

What do the screens show for `Brc1ccc(Nc2nc(-c3cccnc3)cs2)cc1`?
AI-2 QS mod: inactive; Tb MetRS inh: inactive; m5-HT2A agonist: inactive; AHR activator: inactive; MsrA act: inactive; MsrA inh: inactive

Results for CC(=O)C12OC1CC1C3CCC4=CC(=O)CCC4(C)C3CCC12C (centres undefined) ?
AI-2 QS mod: inactive; Tb MetRS inh: inactive; m5-HT2A agonist: 16; AHR activator: inactive; MsrA act: inactive; MsrA inh: inactive; MOR ag counter: inactive; HTR2A ag conf: inactive

What do the screens show for `COc1ccc2cc(C(=O)CS(=O)(=O)c3ccc(Cl)cc3)c(=O)oc2c1`?
MsrA inh: inactive

What do the screens show for `CC(NC(=O)Nc1ccccc1C(F)(F)F)C1CCCO1` (centres undefined)?
AI-2 QS mod: inactive; Tb MetRS inh: inactive; m5-HT2A agonist: 26.1; AHR activator: inactive; MsrA act: inactive; MsrA inh: inactive; MOR ag counter: inactive; HTR2A ag conf: inactive

What do the screens show for `Cc1cc2c(c(=O)o1)[C@@]1(C(=O)N(C)c3ccccc31)C1=C(CCCC1=O)O2`?
MsrA inh: inactive

What do the screens show for `COC(=O)c1sccc1NC(=O)Nc1cccc(C)c1`?
AI-2 QS mod: inactive; Tb MetRS inh: inactive; m5-HT2A agonist: inactive; AHR activator: inactive; MsrA act: inactive; MsrA inh: inactive
